Measurements: ChEMBL document CHEMBL5705905, “Pharmacological targeting of kinases MST1 and MST2 augments tissue repair and regeneration” (Sci Transl Med, 2016)
Active and inactive are the calls of the source. The rule behind the calls is not given here.

How the values were obtained:
[1] = target: Serine/threonine-protein kinase DCLK1 (Homo sapiens, UniProt O15075); test: Binding affinity to DCAMKL1 (unknown origin) assessed as dissociation constant
[2] = target: Serine/threonine-protein kinase 24 (Homo sapiens, UniProt Q9Y6E0); test: Inhibition of MST3 (unknown origin) assessed as remaining activity at 1 uM by Kinome scan method relative to control
[3] = target: Phosphatidylinositol 4,5-bisphosphate 3-kinase catalytic subunit beta isoform (Homo sapiens) (UniProt P42338); test: Inhibition of PIK3CB (unknown origin) assessed as remaining activity at 1 uM by Kinome scan method relative to control
[4] = target: Mitogen-activated protein kinase kinase kinase kinase 2 (Homo sapiens) (UniProt Q12851); test: Inhibition of MAP4K2 (unknown origin) assessed as remaining activity at 1 uM by Kinome scan method relative to control
[5] = target: G protein-coupled receptor kinase 4 (Homo sapiens) (UniProt P32298); test: Inhibition of GRK4 (unknown origin) assessed as remaining activity at 1 uM by Kinome scan method relative to control
Mus musculus [6] = test: Protection against CCl4-induced mouse assessed as low dead cells at 1 mg/kg, ip administration daily for 10 days by TUNEL staining; assay type: functional, organism-based; details: Liver, time 10.0 day
[7] = tested on: Tyrosine-protein kinase ABL1 (Homo sapiens), P00519 [F317L]; test: Inhibition of ABL1 F317L mutant (unknown origin) assessed as remaining activity at 1 uM by Kinome scan method relative to control
Summary of the method: (§1)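 Active-site-dependent competition-binding (KINOMEscan) panel of 468 kinases, test compound at 1 μM (from a 10 mM DMSO stock). Read-out is ctrl% = (test signal − positive control signal)/(negative control signal − positive control signal) × 100. DMSO is the negative control (100%) and a control compound is the positive control (0%). Lower ctrl% means tighter binding.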

[8] = target: Serine/threonine-protein kinase mTOR (Homo sapiens) (UniProt P42345); test: Inhibition of MTOR (unknown origin) assessed as remaining activity at 1 uM by Kinome scan method relative to control
[9] = target: Phosphatidylinositol 4,5-bisphosphate 3-kinase catalytic subunit gamma isoform (Homo sapiens, UniProt P48736); test: Inhibition of PIK3CG (unknown origin) in presence of ATP by enzymatic assay
Mus musculus [10] = test: Protection against human hepatocyte transplanted FRG mouse assessed as increase in the ratio of BrdU+/FAH+ cells at 1 mg/kg, ip administrated once a daily for 28 days by H&E staining based immunohistochemical analysis; assay type: functional, organism-based; details: Liver, time 28.0 day
[11] = tested on: Epidermal growth factor receptor (Homo sapiens), P00533 [G719C]; test: Inhibition of EGFR G719C mutant (unknown origin) assessed as remaining activity at 1 uM by Kinome scan method relative to control
[12] = target: cAMP-dependent protein kinase catalytic subunit beta (Homo sapiens) (UniProt P22694); test: Inhibition of PKAC-beta (unknown origin) assessed as remaining activity at 1 uM by Kinome scan method relative to control
[13] = target: T1, Serine/threonine-protein kinase 4 (Homo sapiens, UniProt Q13043); test: Inhibition of MST1 (unknown origin) in presence of ATP by enzymatic assay
T1 sequence (Q13043 whole entry): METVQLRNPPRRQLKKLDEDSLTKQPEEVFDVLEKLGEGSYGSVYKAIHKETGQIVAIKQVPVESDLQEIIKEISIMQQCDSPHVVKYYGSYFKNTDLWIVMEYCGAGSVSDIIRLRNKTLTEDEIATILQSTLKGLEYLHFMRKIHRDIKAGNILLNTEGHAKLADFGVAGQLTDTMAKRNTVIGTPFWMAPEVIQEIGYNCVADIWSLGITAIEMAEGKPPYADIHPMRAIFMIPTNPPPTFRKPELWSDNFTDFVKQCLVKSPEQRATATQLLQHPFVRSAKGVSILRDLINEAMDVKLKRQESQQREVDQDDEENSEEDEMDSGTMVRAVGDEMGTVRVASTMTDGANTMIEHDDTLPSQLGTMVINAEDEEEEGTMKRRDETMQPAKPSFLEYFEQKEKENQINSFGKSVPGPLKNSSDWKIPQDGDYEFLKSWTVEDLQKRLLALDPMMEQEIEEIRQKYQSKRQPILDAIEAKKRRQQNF

[14] = target: Dual specificity testis-specific protein kinase 1 (Homo sapiens) (UniProt Q15569); test: Inhibition of TESK1 (unknown origin) assessed as remaining activity at 1 uM by Kinome scan method relative to control
[15] = target: Serine/threonine-protein kinase 38 (Homo sapiens) (UniProt Q15208); test: Inhibition of NDR1 (unknown origin) assessed as remaining activity at 1 uM by Kinome scan method relative to control
[16] = target: Serine/threonine-protein kinase 26 (Homo sapiens, UniProt Q9P289); test: Inhibition of MST4 (unknown origin) assessed as remaining activity at 1 uM by Kinome scan method relative to control
Mus musculus [17] = test: Protection against APAP induced liver injury in mouse assessed as continual expansion of centrilobular necrotic lesions at 1 mg/kg, ip administered at 1.5 hrs by H&E staining; assay type: functional, organism-based
[18] = target: Ephrin type-A receptor 4 (Homo sapiens) (UniProt P54764); test: Inhibition of EPHA4 (unknown origin) assessed as remaining activity at 1 uM by Kinome scan method relative to control
[19] = target: Mast/stem cell growth factor receptor Kit (Homo sapiens) (UniProt P10721); test: Inhibition of KIT (unknown origin) assessed as remaining activity at 1 uM by Kinome scan method relative to control
[20] = target: RAC-beta serine/threonine-protein kinase (Homo sapiens) (UniProt P31751); test: Inhibition of AKT2 (unknown origin) assessed as remaining activity at 1 uM by Kinome scan method relative to control; summary of the method: as §1
[21] = target: TGF-beta receptor type-2 (Homo sapiens) (UniProt P37173); test: Inhibition of TGFBR2 (unknown origin) assessed as remaining activity at 1 uM by Kinome scan method relative to control
[22] = target: Serine/threonine-protein kinase SBK1 (Homo sapiens) (UniProt Q52WX2); test: Inhibition of SBK1 (unknown origin) assessed as remaining activity at 1 uM by Kinome scan method relative to control
Homo sapiens = species on record: Homo sapiens; test: Inhibition of recombinant His-tagged full-length MST1 Y101F/D109A mutant (unknown origin) expressing in Escherichia coli assessed as GST-tagged MOB1 phosphorylation level at 0.01 to 1 uM incubated for 15 min by immunoblot analysis; details: dose 0.01-1 µM
[23] = target: Ribosomal protein S6 kinase alpha-6 (Homo sapiens) (UniProt Q9UK32); test: Inhibition of N-terminal kinase domain RSK4 (unknown origin) assessed as remaining activity at 1 uM by Kinome scan method relative to control
[24] = target: Ephrin type-B receptor 1 (Homo sapiens) (UniProt P54762); test: Inhibition of EPHB1 (unknown origin) assessed as remaining activity at 1 uM by Kinome scan method relative to control
[25] = target: Tyrosine-protein kinase BTK (Homo sapiens) (UniProt Q06187); test: Inhibition of BTK (unknown origin) assessed as remaining activity at 1 uM by Kinome scan method relative to control; summary of the method: as §1
Chain of Tyrosine-protein kinase BTK (Homo sapiens) (Q06187 whole entry): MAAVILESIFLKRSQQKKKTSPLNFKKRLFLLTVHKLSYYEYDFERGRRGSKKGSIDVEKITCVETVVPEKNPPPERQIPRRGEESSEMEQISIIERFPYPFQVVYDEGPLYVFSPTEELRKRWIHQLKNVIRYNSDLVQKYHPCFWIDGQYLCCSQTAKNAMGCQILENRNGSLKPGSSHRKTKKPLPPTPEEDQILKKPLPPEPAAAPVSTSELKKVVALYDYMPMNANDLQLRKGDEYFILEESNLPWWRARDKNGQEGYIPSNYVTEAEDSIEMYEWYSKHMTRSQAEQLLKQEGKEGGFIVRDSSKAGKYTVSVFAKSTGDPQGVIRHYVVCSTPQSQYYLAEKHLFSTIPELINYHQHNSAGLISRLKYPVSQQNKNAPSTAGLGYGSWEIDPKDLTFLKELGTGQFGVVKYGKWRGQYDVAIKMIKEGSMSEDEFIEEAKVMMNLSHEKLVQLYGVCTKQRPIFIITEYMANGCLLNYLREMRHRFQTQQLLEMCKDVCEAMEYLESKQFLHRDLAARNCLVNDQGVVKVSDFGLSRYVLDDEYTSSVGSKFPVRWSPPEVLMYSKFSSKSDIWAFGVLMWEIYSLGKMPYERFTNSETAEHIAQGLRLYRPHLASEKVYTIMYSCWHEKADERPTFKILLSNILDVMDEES

Chain of Ribosomal protein S6 kinase alpha-6 (Homo sapiens) (Q9UK32 whole entry, the tested form may be a part): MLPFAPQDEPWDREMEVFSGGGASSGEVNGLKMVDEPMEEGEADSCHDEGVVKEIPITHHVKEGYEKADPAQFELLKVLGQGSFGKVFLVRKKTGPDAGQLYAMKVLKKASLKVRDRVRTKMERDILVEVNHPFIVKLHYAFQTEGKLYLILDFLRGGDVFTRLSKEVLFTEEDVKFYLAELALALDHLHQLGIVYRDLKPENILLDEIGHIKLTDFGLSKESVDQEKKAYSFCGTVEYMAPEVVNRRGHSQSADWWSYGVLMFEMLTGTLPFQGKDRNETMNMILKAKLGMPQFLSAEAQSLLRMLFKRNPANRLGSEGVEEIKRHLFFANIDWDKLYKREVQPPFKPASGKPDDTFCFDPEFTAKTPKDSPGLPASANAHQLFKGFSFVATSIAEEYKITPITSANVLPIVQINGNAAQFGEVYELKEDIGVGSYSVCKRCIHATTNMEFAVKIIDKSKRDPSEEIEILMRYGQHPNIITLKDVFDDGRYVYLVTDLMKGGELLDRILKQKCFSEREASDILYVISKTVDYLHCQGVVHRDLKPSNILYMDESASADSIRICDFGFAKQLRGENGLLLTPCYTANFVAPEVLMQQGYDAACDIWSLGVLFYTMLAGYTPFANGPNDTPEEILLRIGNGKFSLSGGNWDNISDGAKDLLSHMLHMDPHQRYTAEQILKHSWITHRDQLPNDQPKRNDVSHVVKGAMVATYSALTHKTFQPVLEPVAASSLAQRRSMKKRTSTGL
Chain of Serine/threonine-protein kinase DCLK1 (O15075 whole entry): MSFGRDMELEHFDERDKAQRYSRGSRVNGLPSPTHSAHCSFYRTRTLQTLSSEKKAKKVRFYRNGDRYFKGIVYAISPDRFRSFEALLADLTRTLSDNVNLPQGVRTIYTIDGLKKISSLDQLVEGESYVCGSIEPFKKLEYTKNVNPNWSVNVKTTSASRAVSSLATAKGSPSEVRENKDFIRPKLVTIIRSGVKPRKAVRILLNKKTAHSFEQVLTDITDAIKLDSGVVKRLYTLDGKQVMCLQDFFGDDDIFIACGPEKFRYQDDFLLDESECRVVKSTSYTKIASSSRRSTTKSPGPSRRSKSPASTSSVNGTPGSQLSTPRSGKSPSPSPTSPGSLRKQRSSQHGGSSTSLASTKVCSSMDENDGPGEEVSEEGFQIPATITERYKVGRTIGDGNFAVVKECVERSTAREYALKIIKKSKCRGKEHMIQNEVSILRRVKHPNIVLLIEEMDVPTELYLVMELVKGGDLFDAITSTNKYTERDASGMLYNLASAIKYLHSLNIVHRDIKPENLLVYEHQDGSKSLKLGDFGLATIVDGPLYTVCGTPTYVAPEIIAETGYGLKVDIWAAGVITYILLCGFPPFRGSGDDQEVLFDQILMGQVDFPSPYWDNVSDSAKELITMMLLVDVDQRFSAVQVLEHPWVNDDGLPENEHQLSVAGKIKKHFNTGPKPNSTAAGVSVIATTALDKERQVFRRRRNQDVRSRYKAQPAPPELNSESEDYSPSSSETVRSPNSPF
Chain of RAC-beta serine/threonine-protein kinase (Homo sapiens) (P31751 whole entry): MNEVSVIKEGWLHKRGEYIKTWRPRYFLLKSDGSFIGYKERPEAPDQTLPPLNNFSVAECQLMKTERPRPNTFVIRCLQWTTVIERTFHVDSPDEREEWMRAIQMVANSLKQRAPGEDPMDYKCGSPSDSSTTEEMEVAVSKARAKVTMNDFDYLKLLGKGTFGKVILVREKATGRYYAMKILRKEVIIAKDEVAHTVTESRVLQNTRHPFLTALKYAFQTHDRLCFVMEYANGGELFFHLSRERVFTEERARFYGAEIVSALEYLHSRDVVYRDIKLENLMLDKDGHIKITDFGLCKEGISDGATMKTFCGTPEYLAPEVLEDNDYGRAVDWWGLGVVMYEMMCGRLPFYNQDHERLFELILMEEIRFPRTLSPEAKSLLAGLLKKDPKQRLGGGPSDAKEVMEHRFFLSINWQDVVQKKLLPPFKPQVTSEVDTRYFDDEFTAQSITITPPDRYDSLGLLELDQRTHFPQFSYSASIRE
Chain of Serine/threonine-protein kinase SBK1 (Homo sapiens) (Q52WX2 whole entry): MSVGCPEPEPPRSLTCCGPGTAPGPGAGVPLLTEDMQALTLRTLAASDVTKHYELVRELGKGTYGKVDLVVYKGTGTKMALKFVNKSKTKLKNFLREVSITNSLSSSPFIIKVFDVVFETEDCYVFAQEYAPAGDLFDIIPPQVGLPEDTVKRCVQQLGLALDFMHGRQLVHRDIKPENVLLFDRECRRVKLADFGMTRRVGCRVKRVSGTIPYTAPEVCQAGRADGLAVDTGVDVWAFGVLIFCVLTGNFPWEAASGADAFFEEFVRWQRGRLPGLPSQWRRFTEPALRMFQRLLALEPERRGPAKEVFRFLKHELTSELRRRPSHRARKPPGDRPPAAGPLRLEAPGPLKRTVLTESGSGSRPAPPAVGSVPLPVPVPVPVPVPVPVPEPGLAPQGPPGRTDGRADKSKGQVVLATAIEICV
Chain of Mitogen-activated protein kinase kinase kinase kinase 2 (Homo sapiens) (Q12851 whole entry): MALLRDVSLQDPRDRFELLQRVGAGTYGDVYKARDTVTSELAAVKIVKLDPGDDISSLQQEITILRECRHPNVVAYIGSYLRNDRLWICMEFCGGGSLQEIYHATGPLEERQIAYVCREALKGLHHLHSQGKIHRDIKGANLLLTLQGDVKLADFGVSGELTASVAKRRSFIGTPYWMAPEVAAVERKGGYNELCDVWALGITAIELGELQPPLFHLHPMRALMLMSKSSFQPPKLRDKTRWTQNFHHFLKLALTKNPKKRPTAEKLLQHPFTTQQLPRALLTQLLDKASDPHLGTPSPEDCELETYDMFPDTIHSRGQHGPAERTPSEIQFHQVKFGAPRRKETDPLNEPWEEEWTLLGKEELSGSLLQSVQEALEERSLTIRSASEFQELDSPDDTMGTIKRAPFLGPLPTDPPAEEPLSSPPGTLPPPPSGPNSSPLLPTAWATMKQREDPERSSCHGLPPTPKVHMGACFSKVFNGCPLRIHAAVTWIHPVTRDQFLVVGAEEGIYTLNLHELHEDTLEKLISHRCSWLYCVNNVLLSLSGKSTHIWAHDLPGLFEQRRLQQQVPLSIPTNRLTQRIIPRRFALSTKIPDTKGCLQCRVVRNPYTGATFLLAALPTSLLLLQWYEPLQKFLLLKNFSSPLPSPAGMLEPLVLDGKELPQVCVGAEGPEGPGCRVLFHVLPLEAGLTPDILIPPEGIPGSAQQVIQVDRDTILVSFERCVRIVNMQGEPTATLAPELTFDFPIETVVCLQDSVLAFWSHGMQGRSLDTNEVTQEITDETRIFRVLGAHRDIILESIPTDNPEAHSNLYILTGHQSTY
Chain of Serine/threonine-protein kinase 26 (Q9P289 2-416 limits assumed): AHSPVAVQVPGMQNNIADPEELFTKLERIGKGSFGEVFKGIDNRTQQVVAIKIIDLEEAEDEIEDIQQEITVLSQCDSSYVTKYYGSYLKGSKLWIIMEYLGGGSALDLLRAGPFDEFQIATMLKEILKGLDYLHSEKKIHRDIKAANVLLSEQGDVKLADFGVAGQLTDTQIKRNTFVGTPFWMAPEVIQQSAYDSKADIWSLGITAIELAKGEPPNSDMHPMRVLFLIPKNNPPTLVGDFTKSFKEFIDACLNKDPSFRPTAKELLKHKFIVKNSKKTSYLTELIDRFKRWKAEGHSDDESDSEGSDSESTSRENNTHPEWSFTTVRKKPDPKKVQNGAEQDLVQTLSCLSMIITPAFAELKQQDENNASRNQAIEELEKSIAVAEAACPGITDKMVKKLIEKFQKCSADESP
Chain of TGF-beta receptor type-2 (Homo sapiens) (P37173 whole entry): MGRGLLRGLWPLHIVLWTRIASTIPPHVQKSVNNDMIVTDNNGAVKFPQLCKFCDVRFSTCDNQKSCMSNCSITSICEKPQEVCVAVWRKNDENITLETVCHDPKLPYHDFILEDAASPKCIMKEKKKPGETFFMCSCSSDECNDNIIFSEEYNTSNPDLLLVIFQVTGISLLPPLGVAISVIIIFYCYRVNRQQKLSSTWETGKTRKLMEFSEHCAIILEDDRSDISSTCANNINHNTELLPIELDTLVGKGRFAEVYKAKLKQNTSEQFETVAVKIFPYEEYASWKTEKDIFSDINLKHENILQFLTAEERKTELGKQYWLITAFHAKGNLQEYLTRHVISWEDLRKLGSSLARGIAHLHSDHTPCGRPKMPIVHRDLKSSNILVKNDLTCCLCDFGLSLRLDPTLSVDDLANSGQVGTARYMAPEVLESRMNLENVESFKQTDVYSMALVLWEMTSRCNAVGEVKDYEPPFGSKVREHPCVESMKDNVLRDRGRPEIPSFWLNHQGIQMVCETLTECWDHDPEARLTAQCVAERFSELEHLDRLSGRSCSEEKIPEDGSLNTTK

CN1C(=O)c2sccc2N(C)c2nc(Nc3ccc(S(N)(=O)=O)cc3)ncc21
Kd [1]: 0.025 µM
Activity [2]: 0.9%
Activity [3]: 72%
Activity [4]: 77%
Activity [5]: 99%
Activity (Mus musculus [6]): Active
Activity [7]: 32%
Activity [8]: 84%
IC50 [9]: 0.0384 µM
Activity (Mus musculus [10]): Active
Activity [11]: 78%
Activity [12]: 80%
IC50 [13]: 0.0098 µM
Activity [14]: 80%
Activity [15]: 62%
Activity [16]: 0.6%
Activity (Mus musculus [17]): Active
Activity [18]: 100%
Activity [19]: 100%
Activity [20]: 100%
Activity [21]: 100%
Activity [22]: 42%
inhibition (Homo sapiens): Active
Activity [23]: 66%
Activity [24]: 100%
Activity [25]: 48%
